The results in this text go back to ChEMBL document CHEMBL3272173, “Synthesis and biological activity of peptide antagonists of luliberin (luteinizing hormone-releasing hormone)” (J Med Chem, 1979).

“And” between values parts separate entries of the source, which are not always exact repeats. Equal values may be shown once. Peptide text beside a SMILES is read from it. * marks the point of attachment. Cbz = O=C(OCc1ccccc1)*; Bn = c1ccc(C*)cc1

Experiment [1] has as its target T1, Gonadotropin-releasing hormone receptor (Rattus norvegicus) (UniProt P30969).
T1 sequence (whole entry): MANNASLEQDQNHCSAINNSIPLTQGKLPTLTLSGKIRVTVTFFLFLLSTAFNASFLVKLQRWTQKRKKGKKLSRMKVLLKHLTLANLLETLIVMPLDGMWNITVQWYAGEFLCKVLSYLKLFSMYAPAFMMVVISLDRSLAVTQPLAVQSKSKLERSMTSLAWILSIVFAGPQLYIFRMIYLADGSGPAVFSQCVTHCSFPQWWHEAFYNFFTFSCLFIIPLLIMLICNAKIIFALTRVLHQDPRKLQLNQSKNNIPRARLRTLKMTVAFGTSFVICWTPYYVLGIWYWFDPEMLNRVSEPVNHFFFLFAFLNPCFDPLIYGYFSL
As to the kind of experiment: In vitro antagonist activity at GNRHR in CD rat anterior pituitary gland assessed as inhibition of LH-RH-stimulated LH release at compound to LH-RH molar ratio of 2800 after 4 hrs by radioimmunoassay. Particulars: concentration not given here. An outline of the steps:
(§1)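 Anterior pituitaries from diestrus CD rats (200-250 g) were dissociated enzymatically (collagenase, hyaluronidase, then Viokase). Cells were cultured 4 days at 1.67 × 10^5 cells/mL in DME with 10% horse serum and 2.5% fetal calf serum, then washed serum-free. Duplicate cultures received LH-RH (2-5 × 10^-10 M) with a single analogue concentration in serum-free DME for 4 h at 37 °C. LH in the medium was measured by RIA and reported as % inhibition of LH-RH-stimulated release.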

Experiment [2] addresses T1, Gonadotropin-releasing hormone receptor (Rattus norvegicus). As to the kind of experiment: In vitro antagonist activity at GNRHR in CD rat anterior pituitary gland assessed as ratio of molar concentration of compound to LH-RH for inhibition of LH-RH-stimulated LH release after 4 hrs by radioimmunoassay. The gist of the method:
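Monolayers were cultured 4 days from dissociated anterior pituitary cells of diestrus CD rats. They were exposed in duplicate to LH-RH (2-5 × 10^-10 M) plus multiple analogue concentrations in serum-free DME for 4 h at 37 °C. LH in the medium was measured by radioimmunoassay. The ED50 molar ratio is the analogue:LH-RH molar ratio giving 50% inhibition of LH-RH-stimulated LH release.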

Experiment [3] relates to Rattus norvegicus. Briefly: Antiovulatory activity in CD rat assessed as blockade of ovulation at 3 mg, sc administered as six doses at 1200, 1230, 1300, 1350, 1400 and 1450 hrs during proestrus stage measured during estrus stage by dissecting microscopic analysis. It counts as functional. An outline of the steps:
(§2)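 Cycling Charles River CD rats were given six subcutaneous injections of analogue in 0.1 mL propylene glycol on the afternoon of proestrus, and controls received vehicle alone. Rats were killed the next morning (estrus). Ovulating animals were scored and ova in the oviducts were counted under a dissecting microscope.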

Experiment [4] has as its system Rattus norvegicus. As to the kind of experiment: Antiovulatory activity in sc dosed CD rat assessed as blockade of ovulation administered as six doses at 1200, 1230, 1300, 1350, 1400 and 1450 hrs during proestrus stage measured during estrus stage by dissecting microscopic analysis. The class given is functional. An outline of the steps:
as §2

The target in experiment [5] is T1, Gonadotropin-releasing hormone receptor (Rattus norvegicus). As to the kind of experiment: In vitro antagonist activity at GNRHR in CD rat anterior pituitary gland assessed as inhibition of LH-RH-stimulated LH release at compound to LH-RH molar ratio of 100 after 4 hrs by radioimmunoassay. Particulars: concentration not given here. The gist of the method:
as §1

The subject of experiment [6] is Rattus norvegicus. Briefly: Antiovulatory activity in CD rat assessed as blockade of ovulation at 1 mg, sc administered as six doses at 1200, 1230, 1300, 1350, 1400 and 1450 hrs during proestrus stage measured during estrus stage by dissecting microscopic analysis. It counts as functional. An outline of the steps: as §2
Experiment [7] has as its target T1, Gonadotropin-releasing hormone receptor (Rattus norvegicus). Briefly: In vitro antagonist activity at GNRHR in CD rat anterior pituitary gland assessed as inhibition of LH-RH-stimulated LH release at compound to LH-RH molar ratio of 200 after 4 hrs by radioimmunoassay. To be noted: concentration not given here. The gist of the method: as §1
The target is the same in experiment [8]. Briefly: In vitro antagonist activity at GNRHR in CD rat anterior pituitary gland assessed as inhibition of LH-RH-stimulated LH release at compound to LH-RH molar ratio of 10 after 4 hrs by radioimmunoassay. To be noted: concentration not given here. The gist of the method:
as §1

For experiment [9] the target is unchanged. As to the kind of experiment: In vitro antagonist activity at GNRHR in CD rat anterior pituitary gland assessed as inhibition of LH-RH-stimulated LH release at compound to LH-RH molar ratio of 20 after 4 hrs by radioimmunoassay. To be noted: concentration not given here. The gist of the method: as §1

With `CC(C)C[C@H](NC(=O)CNC(=O)[C@H](Cc1ccc(O)cc1)NC(=O)[C@H](CO)NC(=O)[C@H](Cc1c[nH]c2ccccc12)NC(=O)[C@H](COCc1ccccc1)NC(=O)OCc1ccccc1)C(=O)N[C@@H](CCCNC(=N)N)C(=O)N1CCC[C@H]1C(=O)NCC(N)=O.Cl` (Cbz-S(Bn)WSYGLRPG-NH2), in experiment [1], the inhibition turned out to be 100%. Moreover, the ED50 in [2] amounted to 100 molar ratio. Besides, the “inhibition (INH)” value with Rattus norvegicus [3] came out at 20%.
Take `CC(C)C[C@H](NC(=O)CNC(=O)[C@H](Cc1ccc(O)cc1)NC(=O)[C@H](CO)NC(=O)[C@H](Cc1c[nH]c2ccccc12)NC(=O)[C@H](CCC(=O)NCc1ccccc1)NC(=O)OCc1ccccc1)C(=O)N[C@@H](CCCNC(=N)N)C(=O)N1CCC[C@H]1C(=O)NCC(N)=O.Cl` (HELM PEPTIDE1{[O=C(OCc1ccccc1)[*:2]].E.W.S.Y.G.L.R.P.G.[am]}|CHEM1{[c1ccc(CN[*:1])cc1]}$PEPTIDE1,CHEM1,2:R3-1:R1$$$V2.0): the values for the ED50 (in the experiment with Rattus norvegicus [4]; in experiment [2]) were above 1 mg and 360 molar ratio, respectively. Also, the inhibition in [5] is 96%. Besides, the “inhibition (INH)” value in the experiment on Rattus norvegicus [6] is recorded as 40%.
Turning to `CCNC(=O)[C@@H]1CCCN1C(=O)[C@H](CCCNC(=N)N)NC(=O)[C@H](CC(C)C)NC(=O)[C@@H](CCSC)NC(=O)[C@H](Cc1ccc(O)cc1)NC(=O)[C@H](CO)NC(=O)[C@H](Cc1c[nH]c2ccccc12)NC(=O)[C@H](CCC(N)=O)NC(=O)OCc1ccccc1.Cl`, in [7], the inhibition is 85%. In the experiment with Rattus norvegicus [4], the ED50 worked out at 3 mg. Besides, the “inhibition (INH)” value in the experiment on Rattus norvegicus [3] worked out at 60%.
As to `CCNC(=O)[C@@H]1CCCN1C(=O)[C@H](CCCNC(=N)N)NC(=O)[C@H](CC(C)C)NC(=O)[C@@H](Cc1c[nH]c2ccccc12)NC(=O)[C@H](Cc1ccc(O)cc1)NC(=O)[C@H](CO)NC(=O)[C@H](Cc1c[nH]c2ccccc12)NC(=O)[C@H](CCC(N)=O)NC(=O)OCc1ccccc1.Cl`, the ED50 in the experiment with Rattus norvegicus [4] is above 1 mg; in experiment [2], 3.9 molar ratio. In experiment [5], the inhibition was 100%. For the same molecule, the “inhibition (INH)” value with Rattus norvegicus [6] was found to be 20%.
As to `CC(=O)O.CCNC(=O)[C@@H]1CCCN1C(=O)[C@H](CCCNC(=N)N)NC(=O)[C@H](CC(C)C)NC(=O)[C@@H](Cc1ccccc1)NC(=O)[C@H](Cc1ccc(O)cc1)NC(=O)[C@H](CO)NC(=O)[C@H](Cc1c[nH]c2ccccc12)NC(=O)[C@H](CCC(=O)NCc1ccccc1)NC(=O)OCc1ccccc1`, the inhibition in experiment [8] was 62%; in [9] it was 71%. For the same molecule, the ED50 was above 1 mg with Rattus norvegicus [4]; 2.7 molar ratio and 1.3 molar ratio in experiment [2]. In addition, the “inhibition (INH)” value with Rattus norvegicus [6] is recorded as 0%.
With `CC(=O)O.CCNC(=O)[C@@H]1CCCN1C(=O)[C@H](CCCNC(=N)N)NC(=O)[C@H](CC(C)C)NC(=O)[C@H]1CCCN1C(=O)[C@H](Cc1ccc(O)cc1)NC(=O)[C@H](CO)NC(=O)[C@H](Cc1c[nH]c2ccccc12)NC(=O)[C@H](CCC(N)=O)NC(=O)OCc1ccccc1`, in experiment [7], the inhibition is 74%. In the experiment on Rattus norvegicus [4], the ED50 was 1 mg. Further, the “inhibition (INH)” value in the experiment on Rattus norvegicus [3] is on record as 100%.
As to `COc1ccc(COC(=O)N[C@@H](COCc2ccccc2)C(=O)N[C@@H](Cc2c[nH]c3ccccc23)C(=O)N[C@@H](CO)C(=O)N[C@@H](Cc2ccc(O)cc2)C(=O)N[C@H](Cc2ccccc2)C(=O)N[C@@H](CC(C)C)C(=O)N[C@@H](CCCNC(=N)N)C(=O)N2CCC[C@H]2C(=O)NCC(N)=O)cc1.Cl`, in experiment [8], the inhibition turned out to be 100%. Also, the ED50 with Rattus norvegicus [4] is above 1 mg; in experiment [2], 1.3 molar ratio. Besides, the inhibition (INH) in the experiment with Rattus norvegicus [6] was found to be 40%.
As to `CC(C)C[C@H](NC(=O)[C@@H](Cc1ccccc1)NC(=O)[C@H](Cc1ccc(O)cc1)NC(=O)[C@H](CO)NC(=O)[C@H](Cc1c[nH]c2ccccc12)NC(=O)[C@H](COCc1ccccc1)NC(=O)OCc1ccccc1)C(=O)N[C@@H](CCCNC(=N)N)C(=O)N1CCC[C@H]1C(=O)NCC(N)=O.Cl`, the inhibition in experiment [8] was 90%. Further, the ED50 with Rattus norvegicus [4] was above 3 mg; in experiment [2] it was 1.5 molar ratio. Besides, the “inhibition (INH)” value with Rattus norvegicus [3] was 40%.
